Measurements from different studies.
Protocols differ between the studies behind these lines.

With `CCC[C@H](NC(=O)[C@@H]1CCCN1C(=O)[C@@H](NC(=O)[C@H](N)CC(N)=O)[C@@H](C)CC)C(=O)N[C@@H](CC(C)C)C(=O)N[C@@H](Cc1ccc(O)cc1)C(=O)N[C@H](CO)C(=O)N[C@@H](Cc1ccccc1)C(=O)N[C@@H](C)C(=O)N[C@H](CO)C(N)=O` the AUC(0-t) was 1200 ng·h/mL (rat; plasma; subcutaneous; 10 mg/kg; single dose).
`O=C(C=Cc1ccccc1)Nc1cc(-c2ccnc(N3CCC(O)CC3)c2)ccn1` has an AUC(0-inf) of 1400 ng·h/mL (female Sprague-Dawley rat; plasma; oral; 50 mg/kg).
`N#C[C@@]12C[C@@H]1[C@@H](n1cnc3c(N[C@@H](C4CCC4)C4CC4)nc(I)nc31)[C@H](O)[C@@H]2O` gave an AUC(0-inf) of 19.2 ng·h/mL (male Wistar rat; plasma; oral; 1 mg/kg).
The AUC(0-inf) of `O=c1cc(-c2ccc(O)c(O)c2)oc2cc(O)cc(O)c12` is reported as 98.6 ng·h/mL (male Sprague-Dawley rat; plasma; oral; 30 mg/kg).
With `CC1(CN)CCN(c2cnc3c(Sc4ccncc4Cl)n[nH]c3n2)CC1` the AUC was 411 ng·h/mL (male Sprague-Dawley rat; plasma; oral; 10 mg/kg).
`O=C1CC[C@H](N2Cc3cc(N4CCN(CC5CCN(c6ccc([C@@H]7c8ccc(O)cc8CC[C@@H]7c7ccccc7)cc6)CC5)CC4)ccc3C2=O)C(=O)N1` gave an AUC(0-t) of 18400 ng·h/mL (female Sprague-Dawley rat; plasma; oral; 20 mg/kg; fed).
The AUC(0-t) of `CC(=Nc1ccc(N=Cc2cnccn2)cc1)N(C)C` is reported as 305 ng·h/mL (male Sprague-Dawley rat; plasma; oral; 200 mg/kg).
With `C[C@H]1[C@@H](O)O[C@@H]2O[C@@]3(C)CC[C@H]4[C@H](C)CC[C@@H]1[C@@]24OO3` the AUC(0-inf) was 205 ng·h/mL (Sprague-Dawley rat; plasma; oral; 10 mg/kg).
With `COc1ccc2cc3n(c(=O)c2c1OC)CCc1cc2c(cc1-3)OCO2` the AUC(0-inf) was 985 ng·h/mL (male Sprague-Dawley rat; blood; oral; 50 mg/kg).
For `O=C1c2ccncc2C(=O)c2c1[nH]c1ccccc21`, the AUC(0-inf) was 8.58 µM·h (rat; plasma; intravenous; 5 mg/kg; single dose).
